Common to all, as to type: functional
A short description of experiment [1]: Free radical scavenging activity assessed as inhibition of DPPH radical generation at 25 ug. The essentials: (§1)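 Brand-Williams method: 1 mL sample at […] per mL mixed with 2 mL of 0.2 mM methanolic DPPH. Stood 30 min at room temperature, then absorbance read at 517 nm. % scavenging calculated relative to 0.2 mM DPPH control without sample.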
On the technique in general: DPPH is a stable violet radical that fades when it is reduced.

Experiment [2] can be described thus: Free radical scavenging activity assessed as inhibition of hydroxyl radical generation at 100 ug by Fenton reaction method.
Experiment [3] in a line: Free radical scavenging activity assessed as inhibition of nitric oxide generation at 100 ug.
The nature of experiment [4]: Free radical scavenging activity assessed as inhibition of superoxide anion generation at 100 ug.
Experiment [5] is described as follows: Free radical scavenging activity assessed as inhibition of DPPH radical generation at 50 ug. A digest of the protocol: as §1
Experiment [6] is described as follows: Free radical scavenging activity assessed as inhibition of DPPH radical generation at 100 ug. The essentials:
as §1

Experiment [7] deals with Rattus norvegicus. In words: Antiinflammatory activity in Wistar albino rat assessed as inhibition of carrageenan-induced paw edema dosed at 20 mg/kg in plantar region of paw administered 30 mins before carrageenan challenge measured 2 hrs post carrageenan-induced inflammation. A digest of the protocol:
(§2)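 Wistar albino rats of either sex, 180–250 g, fasted 12 h before and during testing. Test compounds at 20 mg/kg given 30 min before carrageenan (0.1 mL of 1% w/v) injected into the plantar paw; diclofenac 20 mg/kg as reference. Paw volume by plethysmography at 30–180 min. % inhibition = (1 − Vt/Vc) × 100 against control edema; mean ± SEM, n = 6.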

Experiment [8] concerns Rattus norvegicus. Briefly: Antiinflammatory activity in Wistar albino rat assessed as inhibition of carrageenan-induced paw edema dosed at 20 mg/kg in plantar region of paw administered 30 mins before carrageenan challenge measured 3 hrs post carrageenan-induced inflammation. A digest of the protocol:
as §2
On the technique in general: In the carrageenan paw model, swelling and tenderness develop within hours.

Experiment [9] relates to Rattus norvegicus. Briefly: Antiinflammatory activity in Wistar albino rat assessed as inhibition of carrageenan-induced paw edema dosed at 20 mg/kg in plantar region of paw administered 30 mins before carrageenan challenge measured 0.5 hrs post carrageenan-induced inflammation. The essentials:
as §2

Experiment [10] has as its system Mus musculus. In words: Analgesic activity in Swiss albino mouse assessed as increase in reaction time at 10 mg/kg, ip measured 60 mins post dose by tail immersion method. Conditions: route intraperitoneal. The essentials:
(§3)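 Tail immersion in Swiss albino mice, 6 per group, heat as pain source. Tail tip dipped in a thermostatic bath held at 55 °C. Basal reaction time noted before treatment. Test compounds at 10 mg/kg i.p., with pentazocine as reference. Reaction time read at 30, 60 and 90 min, given as mean ± SEM with % increase over basal.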

Experiment [11] relates to Mus musculus. In words: Analgesic activity in Swiss albino mouse assessed as increase in reaction time at 10 mg/kg, ip measured 30 mins post dose by tail immersion method. Particulars: route intraperitoneal. A digest of the protocol:
as §3

The test system of experiment [12] is Rattus norvegicus. In words: Antiinflammatory activity in Wistar albino rat assessed as inhibition of carrageenan-induced paw edema dosed at 20 mg/kg in plantar region of paw administered 30 mins before carrageenan challenge measured 1.5 hrs post carrageenan-induced inflammation. The essentials: as §2
The test system of experiment [13] is Rattus norvegicus. Briefly: Antiinflammatory activity in Wistar albino rat assessed as inhibition of carrageenan-induced paw edema dosed at 20 mg/kg in plantar region of paw administered 30 mins before carrageenan challenge measured 1 hr post carrageenan-induced inflammation. The essentials:
as §2

For experiment [14], the system named is Mus musculus. In words: Analgesic activity in Swiss albino mouse assessed as increase in reaction time at 10 mg/kg, ip measured 90 mins post dose by tail immersion method. Conditions: route intraperitoneal. The essentials:
as §3

For experiment [15], the system named is Rattus norvegicus. In words: Antiinflammatory activity in Wistar albino rat assessed as inhibition of carrageenan-induced paw edema dosed at 20 mg/kg in plantar region of paw administered 30 mins before carrageenan challenge measured 2.5 hrs post carrageenan-induced inflammation. The essentials:
as §2

For 15 compounds, inhibition, inhibition in vivo and Activity results are on record in ChEMBL document CHEMBL2062410, “Synthesis, characterization and pharmacological study of 4,5-dihydropyrazolines carrying pyrimidine moiety” (2012).

As to `Clc1ccc([C@H]2CC(c3ccc(Br)cc3)=NN2c2ncc(Br)cn2)cc1`, the inhibition (commonly the relative decrease from the control value, in per cent) was determined as 56.8% in experiment [1]; 66.3% in experiment [2]; 40.2% in experiment [3]; 38.9% in experiment [4]; 68.2% in experiment [5]; 78.9% in [6].
In the case of `Brc1ccc([C@H]2CC(c3ccccc3)=NN2c2ncc(Br)cn2)cc1`, the inhibition in vivo (commonly the relative decrease from the control value, in per cent) at 20 mg/kg is 74% in the experiment with Rattus norvegicus [7]; 76% with Rattus norvegicus [8]; 64% with Rattus norvegicus [9]; 74% with Rattus norvegicus [12]; 68% with Rattus norvegicus [13]; 78% with Rattus norvegicus [15]. The inhibition in experiment [1] worked out at 65.4%; in experiment [2] it was 86.8%; in experiment [3], 47.6%; in experiment [4], 62.1%; in [5] it was 79.6%; in [6] it was 93.4%. The Activity with Mus musculus [10] came out at 62.01%; in the experiment on Mus musculus [11] it was 25.76%; in the experiment on Mus musculus [14] it was 59.39%.
Regarding `Cc1cc(C(C)(C)C)c(O)c(C(C)(C)C)c1`, the inhibition in experiment [1] is 65.9%; in experiment [2], 87%; in experiment [3], 43.2%; in experiment [4] it was 64%; in [5], 79.4%; in experiment [6], 93.2%.
Consider `Brc1ccc(C2=NN(c3ncc(Br)cn3)[C@@H](c3ccc(Br)cc3)C2)cc1`, for which the inhibition worked out at 51.5% in [1]; 71.4% in experiment [2]; 23.8% in experiment [3]; 52.5% in [4]; 69.7% in experiment [5]; 78.2% in [6].
Consider `COc1ccc([C@H]2CC(c3ccc(Cl)cc3)=NN2c2ncc(Br)cn2)cc1`, for which the inhibition in vivo at 20 mg/kg in the experiment with Rattus norvegicus [7] amounted to 70%; in the experiment on Rattus norvegicus [8], 73%; in the experiment on Rattus norvegicus [9] it was 58%; with Rattus norvegicus [12], 64%; in the experiment with Rattus norvegicus [13], 62%; with Rattus norvegicus [15], 69%. For the same compound, the inhibition in experiment [1] was found to be 68.5%; in experiment [2], 81.6%; in experiment [3] it was 46.2%; in [4], 58.7%; in experiment [5], 79.4%; in [6], 89.8%. The Activity is recorded as 39.25% in the experiment on Mus musculus [10], 28.97% in the experiment with Mus musculus [11] and 71.96% in the experiment on Mus musculus [14].
For the compound `Cc1ccc([C@H]2CC(c3ccc(Br)cc3)=NN2c2ncc(Br)cn2)cc1`, the inhibition in experiment [1] was 55.3%; in experiment [2] it was 71.5%; in [3] it was 33.7%; in experiment [4], 50.2%; in [5], 66.3%; in experiment [6] it was 69.3%.
In the case of `Clc1ccc(C2=NN(c3ncc(Br)cn3)[C@@H](c3ccc(Br)cc3)C2)cc1`, the inhibition in [1] was determined as 52.2%; in [2], 70.6%; in [3], 38.1%; in experiment [4], 24.6%; in [5], 67.3%; in experiment [6], 78.5%.
As to `O=C(O)Cc1ccccc1Nc1c(Cl)cccc1Cl` [DICLOFENAC], the inhibition in vivo at 20 mg/kg in the experiment on Rattus norvegicus [7] was 78%; in the experiment with Rattus norvegicus [8], 80%; in the experiment with Rattus norvegicus [9], 61%; in the experiment on Rattus norvegicus [12], 67%; in the experiment on Rattus norvegicus [13] it was 69%; in the experiment on Rattus norvegicus [15], 71%.
For the compound `CC(C)=CCN1CC[C@@]2(C)c3cc(O)ccc3C[C@@H]1[C@@H]2C` (relative stereo), the Activity with Mus musculus [10] is on record as 45.79%; in the experiment with Mus musculus [11] it was 25.7%; in the experiment with Mus musculus [14], 67.28%.
Consider `Clc1ccc(C2=NN(c3ncc(Br)cn3)[C@@H](c3ccccc3)C2)cc1`, for which the inhibition in vivo at 20 mg/kg in the experiment with Rattus norvegicus [7] worked out at 73%; in the experiment with Rattus norvegicus [8], 75%; with Rattus norvegicus [9], 60%; with Rattus norvegicus [12] it was 71%; in the experiment on Rattus norvegicus [13], 71%; with Rattus norvegicus [15] it was 70%. Further, the inhibition in experiment [1] was found to be 62.7%; in experiment [2] it was 82.6%; in experiment [3], 39.1%; in experiment [4] it was 42.6%; in [5] it was 76.5%; in experiment [6], 90.5%. Besides, the Activity in the experiment with Mus musculus [10] is given as 70.79%; with Mus musculus [11], 37.62%; with Mus musculus [14] it was 84.65%.
As to `O=[N+]([O-])c1ccc([C@H]2CC(c3ccccc3)=NN2c2ncc(Br)cn2)cc1`, the inhibition was found to be 54.5% in [1]; 79.2% in experiment [2]; 32.1% in experiment [3]; 42.2% in experiment [4]; 64.7% in [5]; 75.6% in [6].
As to `Clc1ccc(C2=NN(c3ncc(Br)cn3)[C@@H](c3ccc(Cl)cc3)C2)cc1`, the inhibition in experiment [1] was 54.5%; in experiment [2], 69.4%; in experiment [3] it was 31.4%; in experiment [4], 38.6%; in experiment [5] it was 69.2%; in experiment [6], 78.3%.
`Cc1ccc([C@H]2CC(c3ccc(Cl)cc3)=NN2c2ncc(Br)cn2)cc1`: the inhibition in experiment [1] is 54.4%; in [2] it was 63.2%; in experiment [3], 38.1%; in [4], 43.8%; in experiment [5] it was 71.8%; in experiment [6] it was 80%.
In the case of `Cc1ccc([C@H]2CC(c3ccccc3)=NN2c2ncc(Br)cn2)cc1`, the inhibition in vivo at 20 mg/kg in the experiment with Rattus norvegicus [7] came out at 69%; in the experiment on Rattus norvegicus [8], 79%; in the experiment with Rattus norvegicus [9] it was 63%; with Rattus norvegicus [12] it was 71%; with Rattus norvegicus [13] it was 68%; with Rattus norvegicus [15], 72%. The inhibition was found to be 67.5% in experiment [1]; 89.1% in experiment [2]; 56.1% in experiment [3]; 59.1% in experiment [4]; 79.2% in experiment [5]; 94.1% in [6]. The results for the Activity with Mus musculus [10], with Mus musculus [11] and in the experiment on Mus musculus [14] were 73.66%, 16.51% and 65.63%, respectively.
As to `Clc1ccc([C@H]2CC(c3ccccc3)=NN2c2ncc(Br)cn2)cc1`, the inhibition in vivo at 20 mg/kg in the experiment on Rattus norvegicus [7] came to 76%; with Rattus norvegicus [8], 78%; with Rattus norvegicus [9] it was 61%; with Rattus norvegicus [12], 71%; in the experiment on Rattus norvegicus [13] it was 70%; in the experiment on Rattus norvegicus [15] it was 72%. For the same compound, the inhibition stood at 60.1% in experiment [1]; 87.9% in experiment [2]; 43.3% in experiment [3]; 60% in experiment [4]; 78.1% in experiment [5]; 93.5% in experiment [6]. Besides, the Activity in the experiment with Mus musculus [10] came to 72.16%; in the experiment on Mus musculus [11], 29.71%; in the experiment with Mus musculus [14] it was 78.31%.
